Source: ChEMBL document CHEMBL4130608, “Isolation, Derivative Synthesis, and Structure-Activity Relationships of Antiparasitic Bromopyrrole Alkaloids from the Marine Sponge Tedania brasiliensis” (J Nat Prod, 2018)
Values after ≈ are worked out from the molar mass of the structure shown. Active and inactive are the calls of the source. The rule behind the calls is not given here.

How the values were obtained:
Plasmodium falciparum [1] = assay: Antiplasmodial activity against drug-sensitive blood stage Plasmodium falciparum 3D7 by SYBR green 1 staining based fluorescence assay; type: functional, organism-based
Procedure, shortened: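 Sorbitol-synchronized ring-stage 3D7 exposed to a range of concentrations (samples in 0.05% DMSO), in triplicate. Then lysed with Tris/EDTA/saponin/Triton buffer containing SYBR Green I (1:20000) for 30 min. IC50 from curve fitting against untreated growth.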

Plasmodium falciparum [2] = assay: Antiplasmodial activity against chloroquine/cycloguanil/pyrimethamine-resistant blood stage Plasmodium falciparum K1 by SYBR green 1 staining based fluorescence assay; type: functional, organism-based
Procedure, shortened: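 Freshly sorbitol-synchronized ring stages were exposed in triplicate to a concentration series, solubilized in 0.05% DMSO (v/v), alongside sample-free cultures. Cells were lysed for 30 min in 20 mM Tris pH 7.5, 5 mM EDTA, 0.008% saponin and 0.08% Triton X-100 with SYBR green I (1:20000). IC50 was obtained by curve fitting against untreated growth.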

Leishmania infantum = assay: Antileishmanial activity against Leishmania infantum MHOM/BR/1972/LD promastigotes after 24 hrs by MTT assay; type: functional, organism-based
Procedure, shortened: (§1)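 Promastigotes (L. amazonensis, L. infantum; 26 °C, M199 with 20% heat-inactivated FBS, hemin, adenine, L-glutamine, plus 5% human urine for L. infantum) or T. cruzi Y epimastigotes (LIT with hemin, 10% FCS, 28 °C). Exposed to a series of concentrations for 24 h. Viability read by MTT. EC50 from sigmoidal fit of concentration–response. Triplicates, repeated two or three times.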

Trypanosoma cruzi = assay: Antitrypanosomal activity against Trypanosoma cruzi Y epimastigotes after 24 hrs by MTT assay; type: functional, organism-based; procedure, shortened: as §1
Leishmania amazonensis [3] = assay: Antileishmanial activity against Leishmania amazonensis MHOM/BR/1973/M2269 promastigotes after 24 hrs by MTT assay; type: functional, organism-based; details: MHOM/BR/1973/M2269, 24 h; procedure, shortened: as §1
BMDM = assay: Cytotoxicity against BALB/c mouse BMDM after 24 hrs by MTT assay; type: cell-based
Procedure, shortened: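 Differentiated BALB/c female mouse bone marrow macrophages incubated at 37 °C with increasing concentrations for 24 h. Viability read by MTT and CC50 calculated.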

Plasmodium falciparum [4] = assay: Antiplasmodial activity against chloroquine/pyrimethamine-resistant Plasmodium falciparum K1 assessed as reduction in [3H]hypoxanthine incorporation pretreated for 48 hrs followed by [3H]hypoxanthine addition measured after 24 hrs by liquid scintillation counting method; type: functional, organism-based
Leishmania donovani = assay: Antileishmanial activity against Leishmania donovani MHOM/ET/67/L82 amastigote forms after 72 hrs by alamar blue staining based fluorescence assay; type: functional, organism-based; details: MHOM/ET/67/L82, 72 h
[5] = test system: Trypanosoma brucei rhodesiense; assay: Antitrypanosomal activity against Trypanosoma brucei rhodesiense STIB 900 bloodstream forms after 72 hrs by alamar blue staining based fluorescence assay; type: functional, organism-based; details: STIB 900, 72 h
[6] = Cytotoxicity against human HepG2 cells after 24 hrs by MTT assay; type: cell-based; details: read-out: MDL50
Procedure, shortened: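 HepG2 cells grown in RPMI-1640 with 10% FBS, seeded at 5 × 10^3 cells/well and allowed to adhere for 18 h. Exposed to 1,000–1 μg/mL for 24 h at 37 °C, 5% CO2. MTT (5 mg/mL stock) added for 3 h, formazan dissolved in DMSO, absorbance read at 570 and 630 nm. Viability expressed as % of untreated control after background subtraction.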

[7] = Selectivity index, ratio of MDL50 for human HepG2 cells to IC50 for drug-sensitive blood stage Plasmodium falciparum 3D7; type: toxicity; details: HepG2 cells versus blood stage Plasmodium falciparum 3D7, read-out: Selectivity Index
Leishmania amazonensis [8] = assay: Antileishmanial activity against Leishmania amazonensis amastigotes infected in BALB/c mouse BMDM assessed as reduction in intracellular amastigotes at 25 uM after 24 hrs by microscopic analysis relative to control; type: functional; set-up: scale not given: the % may be the effect or the level left
Procedure, shortened: (§2)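 BALB/c bone marrow macrophages infected with stationary-phase L. amazonensis promastigotes (MOI 10) for 1 h, then washed and held 24 h at 33 °C, 5% CO2. Treated with 6.125, 25, 50 or 100 μM for 24 h at 33 °C. Cells MeOH-fixed and stained. Amastigotes counted in 300 cells per coverslip on triplicate coverslips. Expressed as % reduction versus untreated infected cells. Two independent experiments.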

Leishmania amazonensis [9] = assay: Antileishmanial activity against Leishmania amazonensis amastigotes infected in BALB/c mouse BMDM assessed as reduction in intracellular amastigotes at 6.125 uM after 24 hrs by microscopic analysis relative to control; type: functional; set-up: scale not given: the % may be the effect or the level left; procedure, shortened: as §2
Leishmania amazonensis [10] = assay: Antileishmanial activity against Leishmania amazonensis amastigotes infected in BALB/c mouse BMDM assessed as reduction in intracellular amastigotes at 50 uM after 24 hrs by microscopic analysis relative to control; type: functional; set-up: scale not given: the % may be the effect or the level left; procedure, shortened: as §2
Leishmania amazonensis [11] = assay: Antileishmanial activity against Leishmania amazonensis amastigotes infected in BALB/c mouse BMDM assessed as reduction in intracellular amastigotes at 100 uM after 24 hrs by microscopic analysis relative to control; type: functional; set-up: scale not given: the % may be the effect or the level left; procedure, shortened: as §2
Leishmania amazonensis [12] = assay: Antileishmanial activity against Leishmania amazonensis amastigotes infected in BALB/c mouse BMDM assessed as reduction in intracellular amastigotes after 24 hrs by microscopic analysis; type: functional, organism-based; procedure, shortened: as §2
HepG2 = assay: Cytotoxicity against human HepG2 cells assessed as morphological changes at 10 uM by microscopic method; type: cell-based; details: hepg2, 10 µM
Procedure, shortened: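 HepG2 cells treated at 10 μM for 24 h. Microscopic morphology compared with untreated cells.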

Plasmodium falciparum [13] = assay: Antiplasmodial activity against drug-sensitive blood stage Plasmodium falciparum 3D7 ring forms assessed as morphological changes at 10 times IC50 after 8 to 16 hrs by microscopic analysis; type: functional, organism-based
Procedure, shortened: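 Morphology examined by microscopy at 0, 8, 16 and 32 h post-synchronization. Three independent experiments.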

Plasmodium falciparum [14] = assay: Antiplasmodial activity against chloroquine/cycloguanil/pyrimethamine-resistant blood stage Plasmodium falciparum K1 assessed as morphological changes at 10 times IC50 after 8 to 16 hrs by microscopic analysis; type: functional, organism-based
Procedure, shortened: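 Highly synchronized blood-stage parasites were kept under continuous treatment, with a DMSO-treated control. Morphology was examined by microscopy at 0, 8, 16 and 32 h post-synchronization. Images are representative of three independent experiments.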

Plasmodium falciparum [15] = assay: Synergistic antiplasmodial activity against drug-sensitive blood stage Plasmodium falciparum 3D7 in presence of artesunate; type: functional
Procedure, shortened: (§3)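 Each drug's stock was made in complete medium so that the final concentration approximates its IC50 after 3–4 twofold dilutions. Stocks were mixed v/v at ratios ranging from 0:5 to 5:0 and serially diluted two-fold to seven concentrations. FIC50 was computed for each drug and summed as ΣFIC50.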

Plasmodium falciparum [16] = assay: Synergistic antiplasmodial activity against chloroquine/cycloguanil/pyrimethamine-resistant blood stage Plasmodium falciparum K1 in presence of artesunate; type: functional; procedure, shortened: as §3

IC50 (Plasmodium falciparum [1])	EC50 (Trypanosoma cruzi)	SMILES	EC50 (Leishmania infantum)	EC50 (Leishmania amazonensis [3])	other results
> 10 µM	> 100 µM	Cc1cccc(C(=O)NCCCCNCCCNC(=O)c2cccc(C)n2)n1	> 100 µM	> 100 µM	
> 10 µM	7 µM	O=C(NCCCCCNC(=O)c1cc(Br)c(Br)[nH]1)c1cc(Br)c(Br)[nH]1	24 µM	19 µM	CC50 (BMDM): 52 µM
		NC[C@H]1[C@@H]2CN3C(=O)c4cc(Br)c(Br)n4[C@H]4NC(N)=N[C@]43[C@H]2[C@@]2(N=C(N)N[C@@H]2O)[C@@H]1Cl			IC50 (Plasmodium falciparum [4]): 1.48 µg/mL (≈ 2.56 µM); IC50 (Leishmania donovani): 1.48 µg/mL (≈ 2.56 µM); IC50 [5]: 0.46 µg/mL (≈ 0.796 µM)
> 10 µM	> 100 µM	O=C(NCCCCNCCCNC(=O)c1ccc(F)[nH]1)c1ccc(F)[nH]1	> 100 µM	> 100 µM	
7 µM	> 100 µM	O=C(NCCCCNCCCNC(=O)c1cc(Br)c[nH]1)c1cc(Br)c[nH]1	> 100 µM	> 100 µM	CC50 at 24 h [6]: ≥ 400 µM; selectivity ratio [7]: ≥ 54
> 10 µM	> 100 µM	O=C(NCCCCNCCCNC(=O)c1ccc(Br)s1)c1ccc(Br)s1	20 µM	76 µM	Activity (Leishmania amazonensis [8]): 41.5%; Activity (Leishmania amazonensis [9]): 46.4%; CC50 (BMDM): > 100 µM; Activity (Leishmania amazonensis [10]): 58.8%; Activity (Leishmania amazonensis [11]): 79.5%; Activity (Leishmania amazonensis [12]): Dose-dependent effect
> 10 µM	> 50 µM	[N-]=[N+]=NCC(=O)N(CCCCNC(=O)c1cc(Br)c(Br)[nH]1)CCCNC(=O)c1cc(Br)c(Br)[nH]1	> 100 µM	> 100 µM	
		NC1NC(=O)/C(=C2/CCNC(=O)c3[nH]cc(Br)c32)N1 (stereo not given) [SPONGIACIDIN B]			IC50 (Plasmodium falciparum [4]): 1.09 µg/mL (≈ 3.34 µM)
		O=C(O)CC1CNC(=O)c2cc(Br)c(Br)n21 (stereo not given)			IC50 (Leishmania donovani): 3.85 µg/mL (≈ 10.9 µM); IC50 [5]: 1.53 µg/mL (≈ 4.35 µM)
> 10 µM	> 50 µM	O=C(NCCCCCNC(=O)c1ccc[nH]1)c1ccc[nH]1	> 100 µM	> 100 µM	
> 10 µM	> 100 µM	CC(=O)N(CCCCNC(=O)c1cc(Br)c(Br)[nH]1)CCCNC(=O)c1cc(Br)c(Br)[nH]1	> 100 µM	> 100 µM	
> 10 µM	> 100 µM	O=C(NCCCCNCCCNC(=O)c1cc(Cl)c(Cl)[nH]1)c1cc(Cl)c(Cl)[nH]1	> 100 µM	> 100 µM	
> 10 µM	> 100 µM	O=C(NCCCCNCCCNC(=O)c1nc2ccccc2[nH]1)c1nc2ccccc2[nH]1	> 100 µM	> 100 µM	
> 10 µM	> 100 µM	Cc1ccc(C(=O)NCCCCNCCCNC(=O)c2ccc(C)s2)s1	> 100 µM	> 100 µM	
2 µM	> 100 µM	O=C(NCCCCCCNCCCCCCNC(=O)c1cc(Br)c(Br)[nH]1)c1cc(Br)c(Br)[nH]1	> 100 µM	> 100 µM	CC50 at 24 h [6]: 263 µM; selectivity ratio [7]: 101
> 10 µM	> 100 µM	O=C(NCCCCNCCCNC(=O)c1cc2ccccc2[nH]1)c1cc2ccccc2[nH]1	> 100 µM	> 100 µM	
> 10 µM	> 100 µM	O=C(NCCCCNCCCNC(=O)c1cccc(Cl)n1)c1cccc(Cl)n1	> 100 µM	> 100 µM	
		NC1=N/C(=C\CCNC(=O)c2cc(Br)c[nH]2)C(=O)N1			IC50 (Plasmodium falciparum [4]): 1.34 µg/mL (≈ 4.11 µM)
3 µM	> 100 µM	O=C(NCCCCNCCCNC(=O)c1cc(Br)c(Br)o1)c1cc(Br)c(Br)o1	23 µM	18 µM	Activity (Leishmania amazonensis [8]): 35%; Activity (Leishmania amazonensis [9]): 55.6%; CC50 at 24 h [6]: ≥ 400 µM; CC50 (BMDM): 82 µM; selectivity ratio [7]: ≥ 125; Activity (Leishmania amazonensis [10]): 60%; Activity (Leishmania amazonensis [11]): 77.4%; Activity (Leishmania amazonensis [12]): Dose-dependent effect
> 10 µM	24 µM	O=C(NCCSCCNC(=O)c1cc(Br)c(Br)[nH]1)c1cc(Br)c(Br)[nH]1	24 µM	43 µM	CC50 (BMDM): 66 µM
4 µM	> 100 µM	CN(CCCCNC(=O)c1cc(Br)c(Br)[nH]1)CCCNC(=O)c1cc(Br)c(Br)[nH]1	> 100 µM	> 100 µM	CC50 at 24 h [6]: 160 µM; selectivity ratio [7]: 35
> 10 µM	> 100 µM	O=C(NCCCCNCCCNC(=O)c1ccc[nH]1)c1ccc[nH]1	> 100 µM	> 100 µM	
> 10 µM	> 100 µM	O=C(NCCCCCCCCNC(=O)c1cc(Br)c(Br)[nH]1)c1cc(Br)c(Br)[nH]1	> 100 µM	> 100 µM	
> 10 µM	> 100 µM	Cc1ccc(C(=O)NCCCCNCCCNC(=O)c2ccc(C)o2)o1	> 100 µM	> 100 µM	

SMILES	IC50 (Plasmodium falciparum [1])	EC50 (Trypanosoma cruzi)	EC50 (Leishmania infantum)	EC50 (Leishmania amazonensis [3])	other results
CC1(C)N=C(N)N=C(N)N1c1ccc(Cl)cc1 [CYCLOGUANIL]	0.01 µM				IC50 (Plasmodium falciparum [2]): 0.54 µM
O=C(NCCCNCCCCNCCCNC(=O)c1cc(Br)c(Br)[nH]1)c1cc(Br)c(Br)[nH]1	2 µM	> 100 µM	18 to 19 µM	44 µM	Activity (Leishmania amazonensis [8]): 45.4%; Activity (Leishmania amazonensis [9]): 27.3%; CC50 at 24 h [6]: 99 µM; CC50 (BMDM): > 100 µM; selectivity ratio [7]: 52; Activity (Leishmania amazonensis [10]): 51%; Activity (Leishmania amazonensis [11]): 81.2%; Activity (Leishmania amazonensis [12]): Dose-dependent effect
O=C(NCCCCNCCCNC(=O)c1cc(Br)c(Br)[nH]1)c1cc(Br)c(Br)[nH]1	1 µM	> 100 µM	> 100 µM	> 100 µM	CC50 at 24 h [6]: 16 µM; selectivity ratio [7]: 15; Activity (HepG2): Non-Toxic; Activity (Plasmodium falciparum [13]): Active; Activity (Plasmodium falciparum [14]): Active; fractional inhibitory concentration index (FICI) (Plasmodium falciparum [15]): 1; IC50 (Plasmodium falciparum [2]): 1.1 µM; fractional inhibitory concentration index (FICI) (Plasmodium falciparum [16]): 1
